The values below come from ChEMBL document CHEMBL5357070, “Nicotinamide Phosphoribosyltransferase Positive Allosteric Modulators Attenuate Neuronal Oxidative Stress” (ACS Med Chem Lett, 2024).

Active and inactive are the calls of the source. The calls are words filed in the database; no cut-off is given here. Some results are limits rather than exact numbers.

Assay [1] has as its target T1, Nicotinamide phosphoribosyltransferase (Homo sapiens, UniProt P43490). As to the kind of experiment: Positive allosteric modulator activity at human C-terminal his 6 tagged NAMPT using NAM and PRPP as substrate by coupled enzymatic analysis.
Target sequence in this assay (P43490 whole entry): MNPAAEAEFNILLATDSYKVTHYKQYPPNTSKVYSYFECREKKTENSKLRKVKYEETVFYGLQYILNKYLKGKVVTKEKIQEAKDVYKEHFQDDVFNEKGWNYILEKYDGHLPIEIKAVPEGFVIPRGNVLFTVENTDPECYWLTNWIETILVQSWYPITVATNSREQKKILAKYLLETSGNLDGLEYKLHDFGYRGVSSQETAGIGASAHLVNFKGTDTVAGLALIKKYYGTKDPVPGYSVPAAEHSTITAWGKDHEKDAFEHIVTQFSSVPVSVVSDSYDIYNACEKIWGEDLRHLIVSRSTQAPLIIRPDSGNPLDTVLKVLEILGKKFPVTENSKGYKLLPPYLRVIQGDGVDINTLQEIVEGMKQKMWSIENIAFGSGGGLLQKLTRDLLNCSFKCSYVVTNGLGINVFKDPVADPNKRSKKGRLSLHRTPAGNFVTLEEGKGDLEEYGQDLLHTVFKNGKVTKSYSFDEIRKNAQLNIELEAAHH
The target in assay [2] is T1, Nicotinamide phosphoribosyltransferase. As to the kind of experiment: Positive allosteric modulator activity at C-terminal his 6 tagged NAMPT in human THP-1 cells assessed as increase in NAD+ level at 30 uM incubated for 24 hrs by NAD-glo assay relative to control. The class given is cell-based. The essentials:
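THP-1 cells in RPMI 1640 with 10% heat-inactivated FBS, seeded at 37,500 cells/well (low passage). Held 1.5 h at 37 °C, 5% CO2, then treated with compound in DMSO (final ≤1%) for 24 h. NAD+ measured by NAD+/NADH-Glo luminescence. Three separate experiments per concentration.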
Target sequence in this assay (P43490 whole entry, looked up): as the sequence (P43490 whole entry) above

Assay [3] relates to HT-22. As to the kind of experiment: Inhibition of oxidative stress in HT-22 cells assessed as fold reduction in […] induced ROS level at 0.3 uM measured after 18 to 24 hrs by MitoSOX red dye based flow cytometry analysis. The class given is functional, Mus musculus. The conditions noted are these: time 18-24 hrs. The essentials: (§1)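 HT22 mouse hippocampal neuronal cells (passage 12-50) grown in DMEM with 10% FBS, seeded at 3,000-5,000 cells/well on poly D-lysine-coated wells and left overnight. Cells were pretreated with compound in matched DMSO/PBS vehicle for 18-24 h, then stressed with recombinant mouse TNFα for a further 18-24 h. Staining in PBS used 1 μM calcein-AM, 5 μM MitoSOX and 10 μg/mL Hoechst for 30-45 min. Mitochondrial ROS was read as MitoSOX mean intensity on a Celigo imaging cytometer and given as fold-change over vehicle. Each run had ≥3 intraplate replicates, and the assay was repeated in ≥3 separate experiments.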
On the technique in general: Flow cytometry measures light scatter and fluorescence of single cells or particles in a stream.

Assay [4] concerns HT-22. As to the kind of experiment: Inhibition of oxidative stress in HT-22 cells assessed as fold reduction in […] induced ROS level at 2.5 uM measured after 18 to 24 hrs by MitoSOX red dye based flow cytometry analysis. The format is functional, Mus musculus. The conditions noted are these: time 18-24 hrs. The essentials:
as §1

In assay [5] the test system is HT-22. Nature of the assay: Inhibition of oxidative stress in HT-22 cells assessed as fold reduction in […] induced ROS level at 40 uM measured after 18 to 24 hrs by MitoSOX red dye based flow cytometry analysis. The class given is functional, Mus musculus. The conditions noted are these: time 18-24 hrs. The essentials: as §1
Assay [6] relates to HT-22. As to the kind of experiment: Inhibition of oxidative stress in HT-22 cells assessed as fold reduction in […] induced ROS level at 5.0 uM measured after 18 to 24 hrs by MitoSOX red dye based flow cytometry analysis. The format is functional, Mus musculus. The note with it: time 18-24 hrs. The gist of the method: as §1
Assay [7] has as its system HT-22. Nature of the assay: Inhibition of oxidative stress in HT-22 cells assessed as reduction in […] induced ROS level at 20 to 40 uM measured after 18 to 24 hrs by MitoSOX red dye based flow cytometry analysis. The format is functional, cell-based. The conditions noted are these: Mus musculus, dose 20-40 µM, time 18-24 hrs. The essentials:
(§2)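 HT22 mouse hippocampal neuronal cells (passage 12-50) seeded at 3,000-5,000 cells/well on poly D-lysine-coated wells and incubated overnight. Cells pretreated with compound (DMSO stocks, matched vehicle) for 18-24 h, then exposed to glutamate or mouse TNFα for 18-24 h. Stained in PBS with 1 μM calcein-AM, 5 μM MitoSOX and 10 μg/mL Hoechst for 30-45 min. Imaging cytometry; MitoSOX mean intensity expressed as fold over vehicle. At least three experiments, each with at least triplicate wells.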

In assay [8] the test system is HT-22. Nature of the assay: Neuroprotective activity against glutamate induced excitotoxicity in HT-22 cells assessed as decrease in ROS activity measured after 18 to 24 hrs MitoSOX red dye based flow cytometry analysis. The format is functional, cell-based. The conditions noted are these: Mus musculus, dose 1.25-40 µM, time 18-24 hrs. The gist of the method: as §2

Assay [9] concerns HT-22. Nature of the assay: Neuroprotective activity against glutamate induced excitotoxicity in HT-22 cells assessed as decrease in ROS activity at 20 to 40 uM measured after 18 to 24 hrs by MitoSOX red dye based flow cytometry analysis. The conditions noted are these: Mus musculus, dose 20-40 µM, time 18-24 hrs. The format is functional, cell-based. The gist of the method: as §2

Consider `COc1ccc(CN(CCC2(C(C)C)CCOC(C)(C)C2)C(=O)c2ccco2)c(C(F)(F)F)c1` (stereo not given), for which the EC50 result in assay [1] is “Not Active”.
Same read-out and setting: as for `COc1ccc(CNCCC2CCOCC2)cc1`, the entry is “Not Active”; as for `COc1ccc(CNC(=O)c2ccco2)cc1`, “Not Active”.
On the same count and under the same terms, as for `COc1ccc(CN(CCC2(C(C)C)CCOC(C)(C)C2)C(=O)c2cncnc2)cc1` (stereo not given), the entry is “Not Active”.
As to `COc1ccc(CN(CCC2(C(C)C)CCOC(C)(C)C2)C(=O)c2ccco2)cc1` (stereo not given), the Activity in [2] is 18%. The results for the “fold change (FC)” value in assay [3], in assay [4] and in assay [5] were 1.434, 1.425 and 1.133, respectively.
With `COc1ccc(CN(CCC2(C(C)C)CCOC(C)(C)C2)C(=O)c2ccc(Br)s2)cc1` (stereo not given), the EC50 in [1] (read-out: EC50) was 12.8 µM.
Consider `O=C(NCc1ccncc1)Nc1ccc(S(=O)(=O)N2CC3CCC(C2)O3)cc1`, for which the results for the “fold change (FC)” value in assay [3] and in assay [6] were 1.26 and 1.348, respectively.
Consider `COc1ccc(CN(CCC2(C(C)C)CCOC(C)(C)C2)C(=O)c2cnc[nH]2)cc1` (stereo not given), for which the EC50 in assay [1] is over 8 µM.
As for `CC(C)C1(CCN(Cc2ccc(N(C)C)cc2)C(=O)c2ccco2)CCOC(C)(C)C1` (stereo not given), in assay [1] (read-out: EC50), the EC50 was 3.29 µM. Also, the figures for the Activity in [2] (filed as positive allosteric modulator) and in assay [8] were 88% and “Dose-Dependent Effect”, respectively. The “fold change (FC)” value in assay [4] is recorded as 1.247; in assay [6] it was 1.287. In [7], the inhibition entry was “Active”. Further, in assay [9], the result was Active.
Turning to `CC(C)C1(CCN(Cc2ccc(OC(F)(F)F)cc2)C(=O)c2ccco2)CCOC(C)(C)C1` (stereo not given), in assay [1], the EC50 result is recorded as “Not Active”.

As a reminder, the EC50 is the concentration needed to bring the measured effect to its halfway point.
